# GASC-1 inh: inhibitors of GASC-1 histone demethylase, primary screen, biochemical, fluorescence, DELFIA europium; Lysine-specific demethylase 4C (Homo sapiens), Q9H3R0; GST-JMJD2C(1-420) H3K9me3 demethylation; inhibition, % at 2.35 µM; 330,000 compounds, 0.069% hits;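 active means more than half of a compound's replicate wells show inhibition beyond 50%, single wells judged on their own value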;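 further: signal counts dimethyl H3K9 product captured on neutravidin plate; 0% = median of DMSO wells and 100% = 0.3 times that DMSO median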
# GRIN3A LBD mod: binders of NR3A ligand-binding domain, primary screen, biophysical, differential scanning fluorimetry, uHTS; NR3A LBD differential scanning fluorimetry, Tm shift; 0% = protein alone, 100% = glycine-bound protein; 340,000 compounds, 2.5% hits; Glutamate receptor ionotropic, NMDA 3A (GRIN3A) ligand-binding domain; Tm shift relative to glycine control, % at 25 µM;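 active means melting temperature shift of at least 10% of the positive control shift, at one fixed dose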
# T cell HTS: modulators of CD8 T cell-vesicle binding, primary screen, mouse 2C CD8+ T cells, flow cytometry. 2C CD8+ T cell-vesicle binding; hits give low values. response (vesicle binding), % at 7 µM. 330,000 compounds, 0.068% hits. AID 2052, 2009;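 active means response, share of CD8 T cells binding vesicles, and their 90th percentile fluorescence all below set limits, cut at about 80% in these data, passing the limit was not always enough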;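 further: values below 100% mean blocked vesicle binding to the CD8+ T cells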
#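 incubation = binding step 1.5 h, 37 °C, antibody labelling 20 min, ice | test system = 2C mouse CD8+ T cells | read-out basis = percent CD8+ FL2 mean versus row control | controls = Peptide-free naked vesicles (low) and QL9 vesicles with 0.7% DMSO vehicle (high) | detection = flow cytometry of vesicle-bound cells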
# Rtt109 Vps75: inhibitors of C. albicans Rtt109/Vps75 HAT, primary screen, biochemical, ThioGlo CoA-SH fluorescence, plate reader | Histone acetyltransferase RTT109 (Candida albicans (strain SC5314 / ATCC MYA-2876)), … | purified Rtt109/Vps75, 4 h | 330,000 compounds, 0.16% hits | inhibition, % at 34.9 µM;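 active means inhibition of at least 50% in every replicate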
# Target sequence (Q5AAJ8 whole entry, looked up): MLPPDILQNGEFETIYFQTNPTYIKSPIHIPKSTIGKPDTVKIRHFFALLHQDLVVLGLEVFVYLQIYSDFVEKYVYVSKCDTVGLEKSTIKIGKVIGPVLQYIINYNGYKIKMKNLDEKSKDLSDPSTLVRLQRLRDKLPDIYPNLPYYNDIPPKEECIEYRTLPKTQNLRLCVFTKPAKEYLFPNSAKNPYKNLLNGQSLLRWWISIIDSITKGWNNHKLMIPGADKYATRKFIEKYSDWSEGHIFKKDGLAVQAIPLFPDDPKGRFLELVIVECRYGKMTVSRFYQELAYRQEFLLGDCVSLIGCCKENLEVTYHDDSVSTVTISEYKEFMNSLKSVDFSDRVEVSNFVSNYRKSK
# An asterisk follows results filed as active; i = inactive; . = no result shown. Rows were chosen to be rich in hits. Some 2.8% of all compounds tested hit in one or more screens of this group.
SMILES,GASC-1 inh,GRIN3A LBD mod,T cell HTS,Rtt109 Vps75
Cc1ccc(NC(=O)c2ccc(C)cc2)cc1,2,-11,282,2
C/C(=N\NC(=S)NCCc1ccccc1)c1ccc(O)cc1O,0,17*,207,12
CC1CCN(S(=O)(=O)c2ccc(C(=O)OC(C)C(=O)NC3CCCCC3C)cc2)CC1 (stereo not given),5,1,678,1
O=C(Nc1ccc(Cl)cc1)Nc1ccc(Cl)c(Cl)c1,1,16*,0,.
Cn1c(N/N=C/c2cccs2)cc(=O)n(C)c1=O,23,-1,179,0
O=C(Nc1ccc(F)cc1Cl)C1=COCCO1,-28,.,278,19
O=C(Nc1cccc(NC(=O)c2nccc3ccccc23)c1)c1ccco1,-12,19*,199,.
CCn1c(SCC(=O)Nc2nccs2)nnc1-c1cc2cccc(OC)c2o1,-7,1,.,0
O=C(Nc1ccc(Br)cc1)c1cccn1-c1ncc(C(F)(F)F)cc1Cl,i,13*,882,1
O=C(O)c1c(NC(=O)N2CCOCC2)sc2c1CCCC2,-8,1,241,1
COc1cc(/C=N/N2CCCCC2)cc(OC)c1O,2,-4,13,-15
Cc1ccc(NC(=O)c2cccs2)cc1,1,-10,325,0
OCC1CCCCN1CC(O)COC(c1ccc(F)cc1)c1ccc(F)cc1 (stereo not given),32,7,231,-3
O=C(Cn1c(=O)c2cccn2c2cccnc21)N1CCN(c2ccccc2F)CC1,1,0,456,-19
CCC(=O)Nc1ccc2oc(-c3cccnc3)nc2c1,-1,0,110,0
CCOC(=O)c1ccc(N2C(=O)c3n[nH]c(-c4ccco4)c3C2c2ccc([N+](=O)[O-])cc2)cc1 (stereo not given),18,27*,148,-6
CCOC(=O)c1sc(Nc2nc3ccc(OC)cc3s2)cc1C,-10,16*,461,-1
Fc1ccccc1-c1nc(-c2ccc(Cl)cc2)no1,-2,21*,396,-7
COc1ccc(C(c2c(C)[nH]n(C(N)=S)c2=O)C(C#N)C#N)cc1 (stereo not given),-1,-1,195,6
CCCOc1ccc(-c2c(C(=O)N/N=C/c3ccc(OC)cc3)nnn2-c2nonc2N)cc1,7,10*,387,-7
COc1cc(NC(=O)COC(=O)CNC(=O)C2CCCCC2)cc(OC)c1,5,2,322,3
CCOC(=O)c1[nH]c2ccc(OC)cc2c1NC(=S)N1CCN(c2cccc(C)c2C)CC1,-8,12*,120,4
O=C1CN(C(=O)COc2c(F)c(F)cc(F)c2F)c2ccccc2N1,8,0,333,5
Cc1cc(C)c(OC2(c3ccccc3)OC(=O)c3ccccc32)c(C)c1 (stereo not given),4,16*,308,12
CCOc1ccc2nc(NC(=O)Cn3c(C)csc3=O)sc2c1,.,-1,.,.
SMILES,GASC-1 inh,GRIN3A LBD mod,T cell HTS,Rtt109 Vps75
CCOc1ccc(Br)cc1C(=O)N/N=C/c1c[nH]c2ccccc12,-1,10*,493,-3
CC(C)(C)OC(=O)N1CCC(NC(=O)c2[nH]cnc2C(=O)Nc2ccc(Cl)cc2)CC1,-2,27*,308,4
Clc1cccc(/C=N/Nc2ncnc3ccccc23)c1,2,14*,193,-4
COc1cc(/C=C/C(=O)OCC(=O)c2c[nH]c3ccccc23)ccc1OC(F)F,-9,29*,393,1
CC1(C)CC2CC(C)(CN2S(=O)(=O)c2ccccc2[N+](=O)[O-])C1 (stereo not given),5,4,439,-6
CCN(CC)S(=O)(=O)c1ccc(NC(=S)Nc2ccccc2)cc1,-2,1,152,.

# Assay outcomes deposited in PubChem BioAssay by several laboratories.
